The test system of one experiment is Enterobacter cloacae. In words: Antibacterial activity against gram negative organism, […] (MA2646). The class given is functional.
A further experiment relates to Escherichia coli. In words: Antibacterial activity was determined against gram negative organism, E. coli(vogel). Type of experiment: functional. In outline:
(§1)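 MIC by standard microtitration against a panel of 10 representative Gram-negative and Gram-positive organisms; values reported in µg/mL.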

In a further experiment the test system is Klebsiella pneumoniae. In words: Antibacterial activity was determined against gram negative organism, K. pneumoniae (MGH-2). The class given is functional. The method in brief: as §1
Experiment [1] concerns Mus musculus. In words: In vivo subcutaneous protective dose was determined in female charles river CD-1 mice infected with Streptococcus pneumoniae. The class given is functional. The note with it: sc, read-out: PD50. In outline: (§2)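 Acute lethal systemic infection model in mice; drug given by subcutaneous injection; potency read out as median protective dose (PD50), in mg/kg.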

Experiment [2] deals with Mus musculus. In words: In vivo oral protective dose was determined in female charles river CD-1 mice infected with Escherichia coli (vogel). Conditions: for ED50: Mus musculus, po, read-out: PD50. The class given is functional. In outline:
(§3)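 Acute lethal systemic infection model in mice; drug given orally by gavage; potency read out as median protective dose (PD50), in mg/kg.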

For experiment [3], the system named is Mus musculus. In words: In vivo oral protective dose was determined in female charles river CD-1 mice infected with Streptococcus pneumoniae. The class given is functional. Conditions: read-out: PD50. In outline: as §3
Experiment [4] concerns Mus musculus. In words: In vivo subcutaneous protective dose was determined in female charles river CD-1 mice infected with Escherichia coli (vogel). Conditions: sc, read-out: PD50. The class given is functional. In outline:
as §2

The next experiment has as its system Pseudomonas aeruginosa. In words: Antibacterial activity was determined against gram negative organism, Pseudomonas aeruginosa (UI-18). The class given is functional. In outline: as §1
For another experiment, the system named is Bacteria. In words: Antibacterial activity was determined against gram negative organism, Providencia rettgeri. (M1771). The class given is functional. The method in brief: as §1
The next experiment deals with Streptococcus pneumoniae. In words: Antibacterial activity was determined against gram positive organism, Streptococcus pneumoniae (SV-1). The class given is functional. In outline:
as §1

The test system of the next experiment is Enterococcus faecalis. In words: Antibacterial activity was determined against gram positive organism, Streptococcus faecalis (MGH-2). The class given is functional. The method in brief: as §1
For the next experiment, the system named is Streptococcus pyogenes. In words: Antibacterial activity was determined against gram positive organism, Streptococcus pyogenes (C203). The class given is functional. In outline:
as §1

Experiment [5] deals with Staphylococcus aureus. In words: Antibacterial activity was determined against gram positive organism, Staphylococcus aureus (H228). The class given is functional. The method in brief:
as §1

For experiment [6], the system named is Staphylococcus aureus. In words: Antibacterial activity was determined against gram positive organism, Staphylococcus aureus (UC76). Type of experiment: functional. The method in brief:
as §1

Experiment [7] in a line: MIC ratio measured as the mean MICs of gram-negative bacteria. Type of experiment: functional. The method in brief: (§4)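 Geometric mean of the MICs (µg/mL) over the Gram-negative or the Gram-positive strains of the 10-organism microtitration panel, calculated separately for each class.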
Experiment [8] can be described thus: MIC ratio measured as the mean MICs of gram-positive bacteria. The class given is functional. In outline: as §4
Experiment [9] concerns the target DNA gyrase (Escherichia coli) (UniProt P0AES6+P0AES4).

≈ marks a conversion by molar mass, not a printed value.

For the compound `Cc1c(F)c(N2CCNCC2)c(F)c2c1c(=O)c(C(=O)O)cn2C1CC1`, the MIC against Enterobacter cloacae was 0.025 µg/mL (≈ 0.0688 µM); against Escherichia coli, 0.025 µg/mL (≈ 0.0688 µM); in the experiment with Klebsiella pneumoniae, 0.025 µg/mL (≈ 0.0688 µM); in the experiment on Pseudomonas aeruginosa it was 0.2 µg/mL (≈ 0.55 µM); against Bacteria, 0.05 µg/mL (≈ 0.138 µM); with Streptococcus pneumoniae, 0.025 µg/mL (≈ 0.0688 µM). Also, the MIC came out at 0.05 µg/mL (≈ 0.138 µM) against Enterococcus faecalis, 0.05 µg/mL (≈ 0.138 µM) with Streptococcus pyogenes, 0.025 µg/mL (≈ 0.0688 µM) in the experiment on Staphylococcus aureus [5] and 0.025 µg/mL (≈ 0.0688 µM) in the experiment with Staphylococcus aureus [6]. Further, the ED50 is 13.5 mg/kg with Mus musculus [1], 0.4 mg/kg with Mus musculus [2], 14 mg/kg in the experiment with Mus musculus [3] and 0.2 mg/kg in the experiment with Mus musculus [4]. In addition, the values for the Ratio in experiment [7] and in experiment [8] were 0.043 and 0.033, respectively. The compound also gave a DNA cleavage in [9] of 2.75 µg/mL.

For the compound `NC1CCN(c2c(F)cc3c(=O)c(C(=O)O)cn(C4CC4)c3c2F)C1` (centres undefined), the minimal inhibitory concentration (MIC) against Escherichia coli amounted to 0.013 µg/mL (≈ 0.0372 µM); against Bacteria, 0.05 µg/mL (≈ 0.143 µM); in the experiment on Streptococcus pneumoniae, 0.05 µg/mL (≈ 0.143 µM); against Staphylococcus aureus [6], 0.013 µg/mL (≈ 0.0372 µM). For the same compound, the ED50 in the experiment on Mus musculus [1] amounted to 6 mg/kg; with Mus musculus [2], 1 mg/kg; in the experiment with Mus musculus [3], 15 mg/kg; with Mus musculus [4], 0.4 mg/kg. Moreover, the Ratio in experiment [7] worked out at 0.029; in experiment [8] it was 0.044. Moreover, the DNA cleavage in [9] worked out at 0.25 µg/mL.

Consider `Cc1c(F)c(N2CCNCC2)cc2c1c(=O)c(C(=O)O)cn2C1CC1`, for which the MIC with Enterobacter cloacae was 0.013 µg/mL (≈ 0.0376 µM); against Escherichia coli it was 0.013 µg/mL (≈ 0.0376 µM); in the experiment on Klebsiella pneumoniae, 0.05 µg/mL (≈ 0.145 µM); against Pseudomonas aeruginosa, 0.2 µg/mL (≈ 0.579 µM); in the experiment on Bacteria, 0.1 µg/mL (≈ 0.29 µM); in the experiment with Streptococcus pneumoniae, 0.05 µg/mL (≈ 0.145 µM). The MIC in the experiment with Enterococcus faecalis came to 0.05 µg/mL (≈ 0.145 µM); against Streptococcus pyogenes it was 0.1 µg/mL (≈ 0.29 µM); with Staphylococcus aureus [5], 0.1 µg/mL (≈ 0.29 µM); against Staphylococcus aureus [6], 0.025 µg/mL (≈ 0.0724 µM). For the same compound, the ED50 in the experiment on Mus musculus [1] stood at 21 mg/kg; in the experiment with Mus musculus [2] it was 1.5 mg/kg; with Mus musculus [3] it was 100 mg/kg; in the experiment with Mus musculus [4] it was 0.4 mg/kg. Also, the Ratio came out at 0.044 in experiment [7] and 0.057 in experiment [8]. Further, in experiment [9], the DNA cleavage amounted to 0.3 µg/mL.

As to `Cc1c(F)c(N2CCC(N)C2)cc2c1c(=O)c(C(=O)O)cn2C1CC1` (centres undefined), the minimal inhibitory concentration (MIC) with Enterobacter cloacae was 0.05 µg/mL (≈ 0.145 µM); in the experiment with Escherichia coli, 0.025 µg/mL (≈ 0.0724 µM); against Klebsiella pneumoniae, 0.1 µg/mL (≈ 0.29 µM); against Pseudomonas aeruginosa, 0.4 µg/mL (≈ 1.16 µM); in the experiment with Bacteria it was 0.1 µg/mL (≈ 0.29 µM); in the experiment on Streptococcus pneumoniae, 0.013 µg/mL (≈ 0.0376 µM). The MIC in the experiment on Enterococcus faecalis was found to be 0.4 µg/mL (≈ 1.16 µM); against Streptococcus pyogenes it was 0.025 µg/mL (≈ 0.0724 µM); against Staphylococcus aureus [5] it was 0.1 µg/mL (≈ 0.29 µM); against Staphylococcus aureus [6] it was 0.025 µg/mL (≈ 0.0724 µM). The ED50 in the experiment on Mus musculus [2] is 9.5 mg/kg; with Mus musculus [4] it was 0.7 mg/kg. Moreover, the figures for the Ratio in experiment [7] and in experiment [8] were 0.087 and 0.05, respectively. Also, in experiment [9], the DNA cleavage was 0.38 µg/mL.

As for `O=C(O)c1cn(C2CC2)c2cc(N3CCNCC3)c(F)cc2c1=O` [CIPROFLOXACIN], the ED50 was determined as 19 mg/kg with Mus musculus [1], 1 mg/kg in the experiment with Mus musculus [2], 100 mg/kg in the experiment on Mus musculus [3] and 0.25 mg/kg in the experiment on Mus musculus [4]. Further, the minimal inhibitory concentration (MIC) in the experiment on Pseudomonas aeruginosa is 0.4 µg/mL (≈ 1.21 µM); in the experiment on Bacteria, 0.05 µg/mL (≈ 0.151 µM); against Enterococcus faecalis, 0.8 µg/mL (≈ 2.41 µM); with Streptococcus pyogenes it was 0.8 µg/mL (≈ 2.41 µM); with Staphylococcus aureus [6], 0.2 µg/mL (≈ 0.604 µM).

In the case of `NC1CCN(c2cc3c(cc2F)c(=O)c(C(=O)O)cn3C2CC2)C1` (centres undefined), the minimal inhibitory concentration (MIC) against Escherichia coli came to 0.025 µg/mL (≈ 0.0754 µM); against Pseudomonas aeruginosa, 0.2 µg/mL (≈ 0.604 µM); in the experiment on Bacteria it was 0.1 µg/mL (≈ 0.302 µM); against Streptococcus pneumoniae, 0.1 µg/mL (≈ 0.302 µM). This compound registered a PD50 in the experiment with Mus musculus [2] of 3.4 mg/kg. Further, the figures for the ED50 with Mus musculus [2] and in the experiment on Mus musculus [4] were 3.4 mg/kg and 0.5 mg/kg, respectively. The Ratio in [7] was 0.057; in experiment [8], 0.075. This compound yielded a DNA cleavage in experiment [9] of 0.1 µg/mL.

As for `CCNCC1CCN(c2c(F)cc3c(=O)c(C(=O)O)cn(C4CC4)c3c2F)C1` (centres undefined) [PD-117558], the minimum inhibitory concentration (MIC) against Klebsiella pneumoniae is 0.1 µg/mL (≈ 0.255 µM); against Pseudomonas aeruginosa it was 0.4 µg/mL (≈ 1.02 µM); with Bacteria it was 0.2 µg/mL (≈ 0.511 µM); in the experiment on Streptococcus pyogenes, 0.025 µg/mL (≈ 0.0639 µM); in the experiment with Staphylococcus aureus [6], 0.013 µg/mL (≈ 0.0332 µM). Further, the ED50 in the experiment on Mus musculus [1] was 2 mg/kg; in the experiment on Mus musculus [2] it was 4.2 mg/kg; with Mus musculus [3], 3.3 mg/kg; with Mus musculus [4], 1 mg/kg. For the same compound, the Ratio in [7] was found to be 0.13; in experiment [8], 0.025. In experiment [9], this compound came in with a DNA cleavage of 0.25 µg/mL.

Regarding `CCNCC1CCN(c2cc3c(c(C)c2F)c(=O)c(C(=O)O)cn3-c2ccc(F)cc2F)C1` (centres undefined), the MIC against Enterobacter cloacae is 0.8 µg/mL (≈ 1.74 µM); in the experiment with Escherichia coli, 0.4 µg/mL (≈ 0.871 µM); against Klebsiella pneumoniae it was 0.8 µg/mL (≈ 1.74 µM); in the experiment with Pseudomonas aeruginosa it was 3.1 µg/mL (≈ 6.75 µM); with Bacteria, 1.6 µg/mL (≈ 3.48 µM); in the experiment with Streptococcus pneumoniae, 0.025 µg/mL (≈ 0.0544 µM). The MIC against Enterococcus faecalis amounted to 0.2 µg/mL (≈ 0.435 µM); in the experiment with Streptococcus pyogenes, 0.025 µg/mL (≈ 0.0544 µM); against Staphylococcus aureus [5] it was 0.1 µg/mL (≈ 0.218 µM); in the experiment on Staphylococcus aureus [6], 0.025 µg/mL (≈ 0.0544 µM). Also, the Ratio in experiment [7] was found to be 1.05; in experiment [8], 0.05. The same compound displayed a DNA cleavage in experiment [9] of 0.75 µg/mL.

As usually defined, the MIC is the lowest concentration found to suppress growth. A lower MIC goes with a more susceptible organism.

The values above are taken from ChEMBL document CHEMBL1125920, “Synthesis and biological activity of 5-alkyl-1,7,8-trisubstituted-6-fluoroquinoline-3-carboxylic acids” (1991).
